{
  "source": "ChEMBL document CHEMBL1146497",
  "about": "“Antifouling activity of brominated cyclopeptides from the marine sponge Geodia barretti” (J Nat Prod, 2004)",
  "assay_type_in_all_cases": "functional, organism-based",
  "key": {"Amphibalanus improvisus [1]": {"tested_on": "Amphibalanus improvisus", "assay": "Antifouling activity against Balanus improvisus […] assessed as inhibition of cyprid larval settlement at 0.1 to 10 uM after 3 to 4 days relative to control", "procedure,_shortened": "(§1)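 Competent Balanus improvisus cyprids (20 ± 2 per dish) in 10 mL filtered seawater (0.2 µm) containing test substance, dissolved first in milliQ water. Four replicate dishes per concentration, with filtered-seawater dishes as controls. Settled, living unsettled and dead cyprids were scored as percentages.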"}, "Amphibalanus improvisus [2]": {"tested_on": "Amphibalanus improvisus", "assay": "Antifouling activity against Balanus improvisus […] assessed as inhibition of cyprid larval settlement", "procedure,_shortened": "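Competent B. improvisus cyprids (20 ± 2 per dish) were exposed in 10 mL filtered seawater (0.2 µm), with four replicates and filtered-seawater controls. Test substances were dissolved in milliQ water and diluted into seawater as three tenfold concentration steps. Settled, living-unsettled and dead cyprids were scored as percentages.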"}, "Amphibalanus improvisus [3]": {"tested_on": "Amphibalanus improvisus", "assay": "Antifouling activity against Balanus improvisus […] assessed as inhibition of cyprid larval settlement at 1.9 uM after 3 to 4 days relative to control", "procedure,_shortened": "as §1"}},
  "note": "Activity calls are given as the source filed them. The calls are words filed in the database; no cut-off is given here.",
  "data": [
    {"compound": "NC(Cc1c[nH]c2cc(F)ccc12)C(=O)O", "note": "(racemic)", "values": [
      {"measurement": "Activity", "setting": "Amphibalanus improvisus [1]", "result": "inactive"}
    ]},
    {"compound": "NC(Cc1c[nH]c2ccc(Br)cc12)C(=O)O", "note": "(racemic)", "values": [
      {"measurement": "Activity", "setting": "Amphibalanus improvisus [1]", "result": "inactive"}
    ]},
    {"compound": "N=C(N)NCCC[C@@H]1NC(=O)/C(=C/c2c[nH]c3cc(Br)ccc23)NC1=O.O=C(O)C(F)(F)F", "values": [
      {"measurement": "Activity", "setting": "Amphibalanus improvisus [1]", "result": "Active"},
      {"measurement": "LC50", "setting": "Amphibalanus improvisus [2]", "result": 0.4, "unit": "µg/mL"},
      {"measurement": "Activity", "setting": "Amphibalanus improvisus [3]", "result": "Active"}
    ]},
    {"compound": "tributyltin-oxide", "values": [
      {"measurement": "LC50", "setting": "Amphibalanus improvisus [2]", "result": 0.09, "unit": "µg/mL"}
    ]},
    {"compound": "N=C(N)NCCCC1NC(=O)C(Cc2c[nH]c3cc(Br)ccc23)NC1=O.O=C(O)C(F)(F)F", "note": "(stereo unspecified)", "values": [
      {"measurement": "Activity", "setting": "Amphibalanus improvisus [1]", "result": "Active"},
      {"measurement": "LC50", "setting": "Amphibalanus improvisus [2]", "result": 4, "unit": "µg/mL"}
    ]},
    {"compound": "N=C(N)NCCC[C@H](N)C(=O)O", "values": [
      {"measurement": "Activity", "setting": "Amphibalanus improvisus [1]", "result": "inactive"}
    ]},
    {"compound": "NC(Cc1c[nH]c2cc(Br)ccc12)C(=O)O", "note": "(racemic)", "values": [
      {"measurement": "Activity", "setting": "Amphibalanus improvisus [1]", "result": "inactive"}
    ]},
    {"compound": "N[C@@H](Cc1c[nH]c2ccccc12)C(=O)O", "values": [
      {"measurement": "Activity", "setting": "Amphibalanus improvisus [1]", "result": "inactive"}
    ]}
  ]
}
